Two compounds from ChEMBL document CHEMBL1914423, “New imidazo[2,1-b]thiazole derivatives: synthesis, in vitro anticancer evaluation, and in silico studies” (Eur J Med Chem, 2011) can be followed below.

This assay is described as follows: Antiproliferative activity against human A375P cells after 48 hrs by MTT assay. It counts as functional, cell-based. An outline of the steps:
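A375P cells in DMEM with 10% FBS at 37 °C, 5% CO2. Seeded at 5×10³ cells/well, held 24 h, then treated with 12-point 3-fold serial dilutions for 48 h. Viability by MTT reduction. IC50 values are means of triplicate experiments.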

SMILES strings stand for the structures.

For `CNC(=O)c1cc(Oc2ccc(NC(=O)Nc3ccc(Cl)c(C(F)(F)F)c3)cc2)ccn1` [SORAFENIB], half-maximal inhibition (IC50) required 5.6 µM.

Turning to `COc1cccc(-c2nc3sccn3c2-c2ccnc(NCCNC(=O)Nc3cc(C(F)(F)F)cc(C(F)(F)F)c3)n2)c1`, the concentration for half-maximal inhibition (IC50) (commonly the concentration needed to halve the response being measured) came to 4.3 µM.
